Bioassay records as filed in PubChem.
S100A4 inh HTS – S100A4-myosin IIA interaction inhibition | 360,000 compounds, 0.14% hits | inhibition, % at 10.7 µM | AID 652163 | S100A4/TAMRA-MyoIIA peptide fluorescence polarization;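 active = mean inhibition of at least 70% across replicates, with every replicate also reaching that level; inconclusive = mean inhibition reaches 70% but some replicates fall short; inactive = mean inhibition below 70%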
Target sequence (P26447 whole entry, looked up): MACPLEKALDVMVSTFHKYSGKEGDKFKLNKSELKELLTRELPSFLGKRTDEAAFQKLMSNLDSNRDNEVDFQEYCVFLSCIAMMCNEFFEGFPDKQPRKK
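Compound dosing: one dose per compound; test system: human S100A4 monomer with TAMRA-labelled myosin IIA peptide; probe or stimulus: TAMRA-labelled myosin IIA heavy-chain peptide probe, 5 nM; medium: HEPES buffer with Ca2+, pH 7.2; schedule: 5 min incubation before reading; benchmarks: neutral control DMSO, positive control TFP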
DENV2 CPE rescue – inhibitors of DENV2 cytopathic effect; DENV2-infected cells, cytopathic effect rescue, plate reader; CPE inhibition, % at 9.99 µM; 350,000 compounds, 1.7% hits; AID 651640; in the data active = CPE inhibition above about 20%, passing the limit was not always enough; inconclusive = no clear call, values can overlap the other calls; tested in BHK-21 cells;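 note: 0% = median of neutral control wells and 100% = median of positive control wells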
XiGFP reactiv – reactivates the inactive X chromosome in mouse fibroblasts; activation, % at 7.58 µM; AID 743238; 360,000 compounds, 0.055% hits; XiGFP mouse fibroblasts, % GFP-positive cells imaging, 3 d; cells co-treated with 5-aza-dC sensitizer; scaled so ellipticine positive control = 100%;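 active = mean normalized replicate activation at least 10% and every replicate at or above 10%; inconclusive = only one of the two criteria met; inactive = mean below 10% and not all replicates reach 10%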;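 note: 0% = median of on-plate neutral control wells and 100% = ellipticine 6 µM median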
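Assay system: SV40-immortalized XiGFP fibroblast cells, line 68-5-11; buffer or medium: DMEM plus 5-aza-dC sensitizer; compound: one concentration, pinned; timing: compounds 3 days, fix/stain 15 min at room temperature; benchmarks: positive control ellipticine, 6 µM final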
E-selectin induc – induces E-selectin expression in human endothelial cells. HUVEC E-selectin immunofluorescence imaging; normalized: neutral wells 0, TNF-alpha wells 100. activation, % at 7.58 µM. 260,000 compounds, 0.37% hits. AID 686992;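 active = mean E-selectin-positive cell signal at least 10% of the positive control, reached in at least 60% of replicates, without over 20% cell loss; inconclusive = no rule given, readout overlaps actives, possibly toxicity-flagged; inactive = the rest, including those meeting only one limit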
Target sequence (P16581 whole entry, looked up): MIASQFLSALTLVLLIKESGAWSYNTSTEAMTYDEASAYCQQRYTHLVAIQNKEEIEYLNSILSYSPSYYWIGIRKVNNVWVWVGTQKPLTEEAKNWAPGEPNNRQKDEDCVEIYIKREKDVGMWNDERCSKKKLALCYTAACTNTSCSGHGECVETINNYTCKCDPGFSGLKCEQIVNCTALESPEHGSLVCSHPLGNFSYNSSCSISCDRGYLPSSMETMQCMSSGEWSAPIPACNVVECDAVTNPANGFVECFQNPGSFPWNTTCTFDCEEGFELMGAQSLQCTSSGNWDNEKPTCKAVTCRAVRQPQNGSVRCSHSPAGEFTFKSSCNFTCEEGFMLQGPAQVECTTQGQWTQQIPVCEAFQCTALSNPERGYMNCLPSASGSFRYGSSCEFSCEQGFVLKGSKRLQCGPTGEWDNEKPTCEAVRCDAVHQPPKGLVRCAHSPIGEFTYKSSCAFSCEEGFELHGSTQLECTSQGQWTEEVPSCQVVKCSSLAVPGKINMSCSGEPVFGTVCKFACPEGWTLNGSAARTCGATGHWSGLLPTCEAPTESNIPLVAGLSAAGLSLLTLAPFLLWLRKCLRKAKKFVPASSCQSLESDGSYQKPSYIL
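Read-out basis: % PE-positive cells; Test system: HUVEC primary endothelial cells; Technique: immunofluorescence imaging; Dosing: single-point compound dose.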
Numbers without * were called inactive; ? = inconclusive; nt = not tested or not shown; ! = a repeat was not active. This is a sample that favours compounds with a hit; in the whole collection about 2% have one here.

SMILES	S100A4 inh HTS	DENV2 CPE rescue	XiGFP reactiv	E-selectin induc
Cn1cnc(S(=O)(=O)N2CC[C@H]3[C@H](CO)Nc4ccc(-c5ccccc5)cc4[C@H]32)c1	17.9	-1.7	0.1	0.5
O=C1c2ccc([N+](=O)[O-])cc2C(=O)N1Cc1cccnc1	3.8	90.0*	0.0	-0.2
C[C@@H]1CN([C@H](C)CO)C(=O)c2cccc(NC(=O)NC3CCCCC3)c2O[C@H]1CN(C)C(=O)Nc1ccc(C(F)(F)F)cc1	-1.3	-2.4	-1.2	0.1
COCC(=O)Nc1ccc2c(c1)[C@H]1C[C@@H](CC(=O)NCc3cc(F)ccc3F)O[C@@H](CO)[C@H]1O2	nt	37.7*	-0.1	-0.5
Cc1ccc(-c2nc(NCCN(C)C)c3ccccc3n2)cc1	1.7	6.4	0.0	8.1
Cc1ccc(S(=O)(=O)N(C)S(=O)(=O)c2ccc(C)cc2)cc1	-1.5	-2.4	0.1	0.1
O=C1CCC/C=C/C[C@H](CC(=O)N(CCO)Cc2ccccc2)C(=O)N[C@@H](Cc2ccccc2)CO1	-2.8	24.8*	0.0	0.5
CCCNC(=O)N(C)C[C@H]1Oc2cc(-c3cccnc3)ccc2S(=O)(=O)N([C@@H](C)CO)C[C@@H]1C	2.7	-10.2	0.1	0.0
CCCc1nc2ccc(C(=O)OC)cn2c1Cc1ccccc1	-2.4	5.4	-0.1	0.0
COc1ccc(CN(C)C[C@H]2Oc3c(NC(=O)Nc4ccc5c(c4)OCO5)cccc3C(=O)N([C@H](C)CO)C[C@@H]2C)cc1	-10.5	8.4	-0.8	-5.2
COCC(=O)Nc1ccc2c(c1)[C@H]1C[C@@H](CC(=O)O)O[C@H](CO)[C@H]1O2	8.2	1.8	-0.1	-0.2
C[C@@H]1CN([C@@H](C)CO)C(=O)c2cc(NC(=O)c3ccccc3)ccc2O[C@@H](C)CCCCO[C@@H]1CN(C)S(=O)(=O)c1cccs1	nt	45.2*	0.0	-0.1
COc1ccc(C(=O)Nc2ccc3c(c2)OCCO3)cc1[N+](=O)[O-]	-1.5	-2.3	0.0	46.2*
CC(=O)N1[C@@H](CO)[C@H](c2ccccc2)[C@@H]1CN(CC(C)C)C(=O)c1ccccn1	5.4	27.0*	-0.1	-0.1
Cc1cc(C)cc(NC(=O)C2CCCN2/C=C/C(=O)C(F)(F)F)c1 (stereo not drawn)	nt	nt	0.2	nt
CCOc1ccc(NC2OC(CO)C(O)C(O)C2O)c([N+](=O)[O-])c1 (stereo not drawn)	1.1	0.8	0.0	nt
O=S(=O)(c1cccc(Br)c1)N1CCN(C(=S)NCC2CCCO2)CC1 (stereo not drawn)	-1.8	67.7*	0.1	-0.6
Cc1cnc(C(=O)N(c2ccccc2)C(c2ccccc2)c2nc3ccccc3[nH]2)cn1 (stereo not drawn)	-7.0	?	0.1	nt
CCc1ccc(OCC(O)CN2CCN(c3ccccc3)CC2)cc1 (stereo not drawn)	1.0	83.4*	-0.3	0.0
CCNC(=O)C[C@@H]1CC[C@@H]2[C@@H](COc3ccc(NC(=O)Nc4cccc(OC)c4)cc3C(=O)N2C)O1	nt	3.9	0.3	76.2*
OC[C@@H]1[C@H](c2ccc(-c3ccccc3F)cc2)[C@@H]2CN(Cc3ccncc3)CCCCN12	nt	nt	0.0	-0.1
CC(=O)c1sc(N/N=C2\CC3CCC2(C)C3(C)C)nc1C (stereo not drawn)	-11.0	-0.2	0.0	0.2
CCC(=O)N1[C@H](CO)[C@@H](c2ccccc2)C12CN(Cc1nccs1)C2	1.6	73.1*	0.0	-0.1
CC(NC(=O)c1ccc(OC2CCN(C(=O)c3cccnc3)CC2)cc1)C1CC1 (stereo not drawn)	-2.0	-9.3	0.0	-2.4
CNC(=O)C[C@H]1CC[C@@H]2[C@H](COc3ccc(NC(=O)c4cscn4)cc3C(=O)N2C)O1	nt	29.3*	0.0	-0.1
SMILES	S100A4 inh HTS	DENV2 CPE rescue	XiGFP reactiv	E-selectin induc
CN(C)C(=O)c1cccc(-c2ccc([C@@H]3[C@@H](CO)N(C(=O)C4CCC4)[C@H]3C#N)cc2)c1	-0.8	-11.6	0.0	-0.4
Cc1ccc(N(C)C)cc1	4.7	22.4*	nt	nt
C[C@@H]1CN([C@@H](C)CO)C(=O)CCCn2cc(nn2)CO[C@H]1CN(C)S(=O)(=O)c1ccc(Cl)cc1	0.6	20.8*!	-0.1	-0.1
COC(=O)c1c(CC[C@@H](CO)NC(=O)N[C@H](Cn2cc(-c3cncn3C)nn2)C(C)C)oc(C(C)=O)c1C(=O)OC	0.4	4.1	nt	nt
CCOC(=O)c1c(NC(=O)CSc2nnnn2C)sc(C(=O)N(C)C)c1C	-1.1	-0.9	-0.2	2.3
C[C@@H]1CN([C@H](C)CO)C(=O)c2cccc(NC(=O)Nc3ccc(F)cc3)c2O[C@H]1CN(C)C(=O)NC1CCCCC1	-3.9	3.5	-0.1	65.8*
C/C=C/c1cnc2c(c1)C(=O)N([C@@H](C)CO)C[C@H](C)[C@@H](CN(C)C(=O)c1cccc(F)c1)O2	9.2	8.4	-0.6	5.5
O=C1c2c(Br)c(Br)c(Br)c(Br)c2C(=O)N1c1ccccn1	-9.6	5.8	0.0	0.1
O=C(CSc1n[nH]c(-c2ccco2)n1)Nc1ccc(Br)cc1	-6.6	30.3*	0.1	0.4
O=C(CNC(=O)c1ccccc1)OCc1cc(=O)n2cc(Br)ccc2n1	-3.6	-1.3	0.2	nt
COc1cc(C)nc(NC(=S)N(C)C(=O)c2ccccc2)n1	-6.5	-6.9	0.0	0.1
CCc1c(-c2ccccc2)ncn1Cc1cccc(-c2ccccc2)c1	-0.3	0.6	-0.1	-0.2
CNC[C@@H]1OCCCC[C@H](C)Oc2ccc(NC(=O)Cc3ccccc3)cc2C(=O)N([C@@H](C)CO)C[C@H]1C	-35.3	43.7*	-0.1	0.0
CCOC(=O)C1CCN(C(=O)C2CC(=O)N(c3ccc4c(c3)OCCO4)C2)CC1 (stereo not drawn)	-1.4	61.5*	0.3	nt
COc1ccc(C)cc1NC(=O)C(c1ccccc1)N1CCN(CC(=O)N2CCCC2)CC1 (stereo not drawn)	4.6	-1.6	0.1	1.1
CCCNC(=O)N1CC2(CCN(S(=O)(=O)CC)CC2)c2c([nH]c3cc(OC)ccc23)[C@@H]1CO	-37.9	30.6*	0.0	-0.1
COc1cccc(C2NC(=O)c3ccccc3O2)c1OCc1ccccc1F (stereo not drawn)	-0.4	1.1	0.0	0.2
COc1ccc(S(=O)(=O)N(C)C[C@H]2OCCCC[C@H](C)Oc3ccc(NS(=O)(=O)c4ccc(Cl)cc4)cc3C(=O)N([C@H](C)CO)C[C@H]2C)cc1	13.0	20.9*	0.0	0.0
